Tests used:
NCI-H460 = assay: Growth inhibition of human NCI-H460 cells; type: functional
[1] = Growth inhibition of human Hs 578T cells; type: functional
HCT-116 = assay: Growth inhibition of human HCT116 cells; type: functional
NCI-H226 = assay: Growth inhibition of human NCI-H226 cells; type: functional
SN12C = assay: Growth inhibition of human SN12C cells; type: functional
TK-10 = assay: Growth inhibition of human TK10 cells; type: functional
BT-549 = assay: Growth inhibition of human BT549 cells; type: functional
NCI-H23 = assay: Growth inhibition of human NCI-H23 cells; type: functional
HCT-15 = assay: Growth inhibition of human HCT15 cells; type: functional
SF-295 = assay: Growth inhibition of human SF295 cells; type: functional
PC-3 = assay: Growth inhibition of human PC3 cells; type: functional
OVCAR-3 = assay: Growth inhibition of human OVCAR-3 cells; type: functional
LOX IMVI = assay: Growth inhibition of human LOXIMVI cells; type: functional
MDA-MB-231 = assay: Growth inhibition of human MDA-MB-231 cells; type: functional
SR = assay: Growth inhibition of human SR cells; type: functional
NCI-H522 = assay: Growth inhibition of human NCI-H522 cells; type: functional
OVCAR-4 = assay: Growth inhibition of human OVCAR4 cells; type: functional
UACC-257 = assay: Growth inhibition of human UACC257 cells; type: functional
[2] = Antiproliferative activity against mouse B16-F1 cells after 48 hrs by SRB assay; type: functional, cell-based; details: B16-F1, 48 h
How it was run: (§1)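 Melanoma lines and control fibroblasts grown at 37 °C, 5% CO2, then exposed to a wide concentration range for 48 h in round-bottom 96-well plates. Fixed with 10% TCA, stained with SRB, protein read at 560 nm. IC50 (50% growth inhibition versus untreated) obtained by nonlinear regression.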

SK-MEL-28 = assay: Growth inhibition of human SK-MEL-28 cells; type: functional
COLO 205 = assay: Growth inhibition of human COLO205 cells; type: functional
[3] = Antiproliferative activity against human WM164 cells after 48 hrs by SRB assay; type: functional, cell-based; details: WM164, 48 h; how it was run: as §1
UO-31 = assay: Growth inhibition of human UO31 cells; type: functional
CCRF-CEM = assay: Growth inhibition of human CCRF-CEM cells; type: functional
[4] = Cytotoxicity against human fibroblasts after 48 hrs by SRB assay; type: cell-based; details: Fibroblast; how it was run: as §1
[5] = Growth inhibition of human […] cells; type: functional
SF-268 = assay: Growth inhibition of human SF268 cells; type: functional
SW-620 = assay: Growth inhibition of human SW620 cells; type: functional
SK-MEL-5 = assay: Growth inhibition of human SK-MEL-5 cells; type: functional
HL-60(TB) = assay: Growth inhibition of human HL-60(TB) cells; type: functional
HCC 2998 = assay: Growth inhibition of human HCC2998 cells; type: functional
786-0 = assay: Growth inhibition of human 786-0 cells; type: functional
SNB-19 = assay: Growth inhibition of human SNB19 cells; type: functional
A498 = assay: Growth inhibition of human A498 cells; type: functional
HT-29 = assay: Growth inhibition of human HT-29 cells; type: functional
HOP-62 = assay: Growth inhibition of human HOP62 cells; type: functional
OVCAR-5 = assay: Growth inhibition of human OVCAR5 cells; type: functional
DU-145 = assay: Growth inhibition of human DU145 cells; type: functional
RH7777 = assay: Cytotoxicity against rat RH7777 cells after 96 hrs by SRB assay; type: cell-based; details: RH7777, 96 h
How it was run: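 Prostate lines in RPMI1640/10% FBS; RH7777 in DMEM/10% FBS. Cells TCA-fixed, stained with 0.4% SRB, absorbance read at 540 nm. IC50 from nonlinear regression of % survival against concentration.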

EKVX = assay: Growth inhibition of human EKVX cells; type: functional
MDA-MB-435 = assay: Growth inhibition of human MDA-MB-435 cells; type: functional
[6] = read-out: LC50 (the source's name)

Q: Which GI50 (NCI-H460) does the source give for `CCCCCCCCCCCCCCCCNC(=O)[C@@H]1CSC(c2ccc(NC(C)=O)cc2)N1` (mixture of isomers) here?
A: 190 nM

Q: What about the TGI (NCI-H460) of the same compound?
A: 390 nM

Q: What about the CC50 (NCI-H460; [6]) of the same compound?
A: 790 nM

Q: What about the GI50 [1] of the same compound?
A: 180 nM

Q: And the TGI [1]?
A: 380 nM

Q: And the CC50 [1, 6]?
A: 780 nM

Q: What about the GI50 (HCT-116) of the same compound?
A: 180 nM

Q: And the TGI (HCT-116)?
A: 330 nM

Q: What about the CC50 (HCT-116; [6]) of the same compound?
A: 600 nM

Q: What about the GI50 (NCI-H226) of the same compound?
A: 230 nM

Q: What about the TGI (NCI-H226) of the same compound?
A: 390 nM

Q: And the CC50 (NCI-H226; [6])?
A: 690 nM

Q: And the GI50 (SN12C)?
A: 350 nM

Q: And the TGI (SN12C)?
A: 510 nM

Q: What about the CC50 (SN12C; [6]) of the same compound?
A: 740 nM

Q: What about the GI50 (TK-10) of the same compound?
A: 650 nM

Q: What about the TGI (TK-10) of the same compound?
A: 2110 nM

Q: What about the CC50 (TK-10; [6]) of the same compound?
A: 5400 nM

Q: And the GI50 (BT-549)?
A: 180 nM

Q: What about the TGI (BT-549) of the same compound?
A: 330 nM

Q: What about the CC50 (BT-549; [6]) of the same compound?
A: 630 nM

Q: What about the GI50 (NCI-H23) of the same compound?
A: 320 nM

Q: And the TGI (NCI-H23)?
A: 1050 nM

Q: And the CC50 (NCI-H23; [6])?
A: 4860 nM

Q: And the GI50 (HCT-15)?
A: 1000 nM

Q: And the TGI (HCT-15)?
A: 3220 nM

Q: And the CC50 (HCT-15; [6])?
A: 11900 nM

Q: And the GI50 (SF-295)?
A: 280 nM

Q: What about the TGI (SF-295) of the same compound?
A: 1060 nM

Q: What about the CC50 (SF-295; [6]) of the same compound?
A: 4090 nM

Q: What about the GI50 (PC-3) of the same compound?
A: 170 nM

Q: What about the TGI (PC-3) of the same compound?
A: 340 nM

Q: What about the CC50 (PC-3; [6]) of the same compound?
A: 640 nM

Q: What about the GI50 (OVCAR-3) of the same compound?
A: 220 nM

Q: What about the TGI (OVCAR-3) of the same compound?
A: 420 nM

Q: And the CC50 (OVCAR-3; [6])?
A: 790 nM

Q: What about the GI50 (LOX IMVI) of the same compound?
A: 140 nM

Q: And the TGI (LOX IMVI)?
A: 300 nM

Q: And the CC50 (LOX IMVI; [6])?
A: 830 nM

Q: What about the GI50 (MDA-MB-231) of the same compound?
A: 180 nM

Q: What about the TGI (MDA-MB-231) of the same compound?
A: 320 nM

Q: What about the CC50 (MDA-MB-231; [6]) of the same compound?
A: 590 nM

Q: What about the GI50 (SR) of the same compound?
A: 160 nM

Q: What about the TGI (SR) of the same compound?
A: 350 nM

Q: And the CC50 (SR; [6])?
A: 810 nM

Q: What about the GI50 (NCI-H522) of the same compound?
A: 3810 nM

Q: What about the TGI (NCI-H522) of the same compound?
A: 20700 nM

Q: And the CC50 (NCI-H522; [6])?
A: > 100000 nM

Q: And the GI50 (OVCAR-4)?
A: 230 nM

Q: And the TGI (OVCAR-4)?
A: 490 nM

Q: And the CC50 (OVCAR-4; [6])?
A: 120 nM

Q: What about the GI50 (UACC-257) of the same compound?
A: 1480 nM

Q: And the TGI (UACC-257)?
A: 3160 nM

Q: And the CC50 (UACC-257; [6])?
A: 6710 nM

Q: What about the IC50 [2] of the same compound?
A: 2200 nM

Q: And the GI50 (SK-MEL-28)?
A: 130 nM

Q: And the TGI (SK-MEL-28)?
A: 260 nM

Q: And the CC50 (SK-MEL-28; [6])?
A: 520 nM

Q: And the GI50 (COLO 205)?
A: 1910 nM

Q: What about the CC50 (COLO 205; [6]) of the same compound?
A: > 100000 nM

Q: What about the IC50 [3] of the same compound?
A: 1100 nM

Q: What about the GI50 (UO-31) of the same compound?
A: 190 nM

Q: What about the TGI (UO-31) of the same compound?
A: 340 nM

Q: What about the CC50 (UO-31; [6]) of the same compound?
A: 6100 nM

Q: What about the GI50 (CCRF-CEM) of the same compound?
A: 120 nM

Q: And the TGI (CCRF-CEM)?
A: 400 nM

Q: And the CC50 (CCRF-CEM; [6])?
A: 13000 nM

Q: What about the IC50 [4] of the same compound?
A: 16000 nM

Q: What about the GI50 [5] of the same compound?
A: 220 nM

Q: What about the TGI [5] of the same compound?
A: 560 nM

Q: And the CC50 [5, 6]?
A: > 100000 nM

Q: What about the GI50 (SF-268) of the same compound?
A: 160 nM

Q: And the TGI (SF-268)?
A: 310 nM

Q: What about the CC50 (SF-268; [6]) of the same compound?
A: 600 nM

Q: What about the GI50 (SW-620) of the same compound?
A: 210 nM

Q: And the TGI (SW-620)?
A: 430 nM

Q: And the CC50 (SW-620; [6])?
A: 890 nM

Q: What about the GI50 (SK-MEL-5) of the same compound?
A: 750 nM

Q: What about the TGI (SK-MEL-5) of the same compound?
A: 2130 nM

Q: What about the CC50 (SK-MEL-5; [6]) of the same compound?
A: 5130 nM

Q: What about the GI50 (HL-60(TB)) of the same compound?
A: 170 nM

Q: And the TGI (HL-60(TB))?
A: 370 nM

Q: And the CC50 (HL-60(TB); [6])?
A: 790 nM

Q: What about the GI50 (HCC 2998) of the same compound?
A: 440 nM

Q: What about the TGI (HCC 2998) of the same compound?
A: 1810 nM

Q: And the CC50 (HCC 2998; [6])?
A: 4580 nM

Q: What about the GI50 (786-0) of the same compound?
A: 220 nM

Q: What about the TGI (786-0) of the same compound?
A: 420 nM

Q: What about the CC50 (786-0; [6]) of the same compound?
A: 770 nM

Q: What about the GI50 (SNB-19) of the same compound?
A: 190 nM

Q: What about the TGI (SNB-19) of the same compound?
A: 400 nM

Q: And the CC50 (SNB-19; [6])?
A: 820 nM

Q: And the GI50 (A498)?
A: 940 nM

Q: What about the TGI (A498) of the same compound?
A: 2200 nM

Q: And the CC50 (A498; [6])?
A: 4970 nM

Q: And the GI50 (HT-29)?
A: 230 nM

Q: What about the TGI (HT-29) of the same compound?
A: 480 nM

Q: And the CC50 (HT-29; [6])?
A: 1090 nM

Q: What about the GI50 (HOP-62) of the same compound?
A: 200 nM

Q: And the TGI (HOP-62)?
A: 380 nM

Q: And the CC50 (HOP-62; [6])?
A: 700 nM

Q: And the GI50 (OVCAR-5)?
A: 200 nM

Q: And the TGI (OVCAR-5)?
A: 370 nM

Q: What about the CC50 (OVCAR-5; [6]) of the same compound?
A: 670 nM

Q: What about the GI50 (DU-145) of the same compound?
A: 270 nM

Q: And the TGI (DU-145)?
A: 630 nM

Q: What about the CC50 (DU-145; [6]) of the same compound?
A: 2150 nM

Q: What about the IC50 (RH7777) of the same compound?
A: 6800 nM

Q: What about the GI50 (EKVX) of the same compound?
A: 300 nM

Q: And the TGI (EKVX)?
A: 880 nM

Q: What about the CC50 (EKVX; [6]) of the same compound?
A: 4110 nM

Q: What about the GI50 (MDA-MB-435) of the same compound?
A: 150 nM

Q: What about the TGI (MDA-MB-435) of the same compound?
A: 300 nM

Q: What about the CC50 (MDA-MB-435; [6]) of the same compound?
A: 600 nM
